According to ChEMBL document CHEMBL1157464, “1-[(3-Aryloxy-3-aryl)propyl]-1H-imidazoles, new imidazoles with potent activity against Candida albicans and dermatophytes. Synthesis, structure-activity relationship, and molecular modeling studies” (J Med Chem, 2008):
Converted amounts (≈) assume the structure as drawn.

Tests used:
Arthrodermataceae [1] = experiment: Antifungal activity against dermatophytes at 28 degC after 5 days by broth microdilution test; conditions: for MFC: Arthrodermataceae
Candida albicans [2] = experiment: Antifungal activity against Candida albicans ATCC 10261 at 35 degC after 48 to 96 hrs by broth microdilution test; type: functional
How it was run: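 Minimal fungicidal concentration for Candida. […] MFC is the lowest concentration allowing fewer than two colonies (99% killing).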

Candida albicans [3] = experiment: Antifungal activity against fluconazole-resistant Candida albicans isolated from oropharyngeal or vaginal disease patient after 48 hrs by broth microdilution test; type: functional
[4] = Cytotoxicity against human K562 cells after assessed as reduction of cell viability 24 hrs by MTT assay; type: cell-based
How it was run: (§1)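 U937 and K562 cells, from ATCC, plated at 5 × 10^4/mL in phenol-red-free RPMI-1640 with 20% FBS and penicillin/streptomycin. Compounds added 2 h later at 25–100 µg/mL, then 24 h at 37 °C. MTT at 1 mg/mL for 3 h, formazan dissolved in isopropanol with 0.1 N HCl, absorbance read at 570 nm. CC50 is the concentration reducing viability by 50% versus the drug-free control.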

Candida parapsilosis = experiment: Antifungal activity against Candida parapsilosis ATCC 22019 at 35 degC after 48 hrs by broth microdilution test; type: functional; conditions: for MFC: read-out: MFC
How it was run: (§2)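 Broth microdilution per NCCLS M27-A2. Stocks in 100% DMSO, diluted in RPMI 1640 with 0.165 M MOPS at pH 7.0; final range 0.25–128 µg/mL. Inoculum 1000–5000 cells/mL from SDA subcultures. […] C. parapsilosis ATCC22019 served as QC strain.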

Arthrodermataceae [5] = experiment: Antifungal activity against dermatophytes at 28 degC after 48 to 96 hrs by broth microdilution test
Arthrodermataceae [6] = experiment: Antifungal activity against dermatophytes at 28 degC after 7 days by broth microdilution test; type: functional; conditions: 168 h
How it was run: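 Ten clinical isolates (two M. canis, five M. gypseum, three T. mentagrophytes) tested by NCCLS M38-A broth microdilution in MOPS-buffered RPMI 1640, pH 7.0, over 0.25–128 µg/mL. Conidial/hyphal suspension from PDA slants (28 °C, 7 days) adjusted to 65–70% transmittance at OD530, then diluted 1:50.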

[7] = Cytotoxicity against human U937 cells assessed as reduction of cell viability after 24 hrs by MTT assay; type: cell-based, U-937
How it was run: as §1

Candida albicans [8] = experiment: Antifungal activity against fluconazole-sensitive Candida albicans Fe40 at 35 degC after 48 hrs by broth microdilution test; type: functional
How it was run: as §2

Candida albicans [9] = experiment: Antifungal activity against Candida albicans ATCC 10261 at 35 degC after 48 hrs by broth microdilution test; type: functional; conditions: for MIC50: read-out: MIC50
How it was run: as §2

[10] = Therapeutic index, ratio of CC50 for human U937 cells to MIC90 for Candida albicans ATCC 10261; type: cell-based, U-937
How it was run: (§3)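 Therapeutic index calculated as CC50 in the given cell line divided by MIC90.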

[11] = Therapeutic index, ratio of CC50 for human K562 cells to MIC90 for Candida albicans ATCC 10261; type: cell-based
How it was run: as §3

[12] = Candida albicans, ATCC 10261, read-out: MFC
[13] = Lodderomyces parapsilosis, ATCC 22019, 48 h
[14] = Lodderomyces parapsilosis, ATCC 22019, 48 h, read-out: MIC
[15] = Candida albicans, ATCC 10261, 48 h, read-out: MIC
[16] = Candida albicans, ATCC 10261, 48 h
[17] = Candida albicans, ATCC 10261, 48 h, read-out: MIC90

Row | SMILES | MFC90 (Arthrodermataceae [1]) [µg/mL] | MFC (Arthrodermataceae [1]) [µg/mL] | MFC50 (Candida albicans [2]) [µg/mL] | MFC90 (Candida albicans [2]) [µg/mL] | MFC (Candida albicans [2]; [12]) [µg/mL] | MIC (Candida albicans [3]) [µg/mL] | CC50 at 24 h [4] [µM] | MFC (Candida parapsilosis; [13]) [µg/mL] | MIC (Candida parapsilosis; [14]) [µg/mL] | MFC50 (Arthrodermataceae [5]) [µg/mL] | MIC (Arthrodermataceae [6]) [µg/mL] | MIC50 (Arthrodermataceae [6]) [µg/mL] | MIC90 (Arthrodermataceae [6]) [µg/mL] | CC50 at 24 h [7] [µM] | MIC (Candida albicans [8]) [µg/mL] | MIC (Candida albicans [9]; [15]) [µg/mL] | MIC50 (Candida albicans [9]; [16]) [µg/mL] | MIC90 (Candida albicans [9]; [17]) [µg/mL] | further results
1 | Clc1ccc(C(CCn2ccnc2)Oc2ccc(Cl)cc2Cl)cc1 (stereo not given) | 16 (≈ 41.9 µM) | 11 (≈ 28.8 µM) | 4 (≈ 10.5 µM) | 8 (≈ 21 µM) | 5.12 (≈ 13.4 µM) | 6.4 (≈ 16.8 µM) | 68.8 | 8 (≈ 21 µM) | 1 (≈ 2.62 µM) | 8 (≈ 21 µM) | 9.8 (≈ 25.7 µM) | 8 (≈ 21 µM) | 16 (≈ 41.9 µM) | 172 | 2 (≈ 5.24 µM) | 2.85 (≈ 7.47 µM) | 2 (≈ 5.24 µM) | 4 (≈ 10.5 µM) | –
2 | Clc1ccc(C(CCn2ccnc2)Oc2ccccc2)cc1 (stereo not given) | 32 (≈ 102 µM) | 30.4 (≈ 97.2 µM) | 16 (≈ 51.2 µM) | 64 (≈ 205 µM) | 29.2 (≈ 93.4 µM) | 14.4 (≈ 46 µM) | 186 | 16 (≈ 51.2 µM) | 4 (≈ 12.8 µM) | 32 (≈ 102 µM) | 7.2 (≈ 23 µM) | 8 (≈ 25.6 µM) | 8 (≈ 25.6 µM) | 248 | 8 (≈ 25.6 µM) | 8.8 (≈ 28.1 µM) | 8 (≈ 25.6 µM) | 16 (≈ 51.2 µM) | –
3 | Cc1ccc(OC(CCCn2ccnc2)c2ccc(Cl)cc2)cc1 (stereo not given) | – | – | 4 (≈ 11.7 µM) | 8 (≈ 23.5 µM) | 5.6 (≈ 16.4 µM) | – | 259 | 0.25 (≈ 0.733 µM) | 0.03 (≈ 0.088 µM) | – | – | – | – | 350 | – | 2.1 (≈ 6.16 µM) | 2 (≈ 5.87 µM) | 4 (≈ 11.7 µM) | selectivity ratio [10]: 87.5; selectivity ratio [11]: 64.8
4 | Fc1ccc(C(CCn2ccnc2)Oc2cc(Cl)cc(Cl)c2)cc1 (stereo not given) | 32 (≈ 87.6 µM) | 28.5 (≈ 78 µM) | 16 (≈ 43.8 µM) | 16 (≈ 43.8 µM) | 11.7 (≈ 32 µM) | 12.8 (≈ 35 µM) | 98.1 | 4 (≈ 11 µM) | 1 (≈ 2.74 µM) | 32 (≈ 87.6 µM) | 16.2 (≈ 44.4 µM) | 16 (≈ 43.8 µM) | 16 (≈ 43.8 µM) | 160 | 8 (≈ 21.9 µM) | 8.8 (≈ 24.1 µM) | 8 (≈ 21.9 µM) | 16 (≈ 43.8 µM) | –
5 | Clc1ccc(COC(Cn2ccnc2)c2ccc(Cl)cc2Cl)cc1 (stereo not given) [ECONAZOLE] | 8 (≈ 21 µM) | 6 (≈ 15.7 µM) | 16 (≈ 41.9 µM) | 32 (≈ 83.8 µM) | 15 (≈ 39.4 µM) | – | 70 | 2 (≈ 5.24 µM) | 2 (≈ 5.24 µM) | 4 (≈ 10.5 µM) | 2.1 (≈ 5.5 µM) | 1 (≈ 2.62 µM) | 4 (≈ 10.5 µM) | 108 | – | 4.3 (≈ 11.3 µM) | 4 (≈ 10.5 µM) | 8 (≈ 21 µM) | selectivity ratio [10]: 13.5; selectivity ratio [11]: 8.8
6 | Clc1ccc(OC(CCn2ccnc2)c2ccccc2)c(Cl)c1 (racemic) | 32 (≈ 92.2 µM) | 28.8 (≈ 82.9 µM) | 8 (≈ 23 µM) | 16 (≈ 46.1 µM) | – | 7.2 (≈ 20.7 µM) | 121 | 8 (≈ 23 µM) | – | 16 (≈ 46.1 µM) | 9.2 (≈ 26.5 µM) | 8 (≈ 23 µM) | 8 (≈ 23 µM) | 166 | 2 (≈ 5.76 µM) | – | 8 (≈ 23 µM) | – | MFC (Candida albicans [2]): 11.4 µg/mL (≈ 32.8 µM); MIC (Candida parapsilosis): 2 µg/mL (≈ 5.76 µM); MIC (Candida albicans [9]): 5.3 µg/mL (≈ 15.3 µM); MIC90 (Candida albicans [9]): 8 µg/mL (≈ 23 µM)
7 | Cc1ccc(OC(CCn2ccnc2)c2ccc(F)cc2)cc1 (stereo not given) | 16 (≈ 51.6 µM) | 16 (≈ 51.6 µM) | 16 (≈ 51.6 µM) | 32 (≈ 103 µM) | 23 (≈ 74.1 µM) | 9.6 (≈ 30.9 µM) | 383 | 32 (≈ 103 µM) | 4 (≈ 12.9 µM) | 16 (≈ 51.6 µM) | 10 (≈ 32.2 µM) | 8 (≈ 25.8 µM) | 16 (≈ 51.6 µM) | 120 | 4 (≈ 12.9 µM) | 7 (≈ 22.6 µM) | 4 (≈ 12.9 µM) | 8 (≈ 25.8 µM) | –
